Hits are enriched below; roughly 2.4% of the tested compounds scored in any of these assays.
Casp6 inh = human caspase-6 inhibitors, primary screen, biochemical, VEID-R110 fluorescence, single point, set 2; AID 686996, 2013; inhibition, % at 12.5 µM; actives 0.53% (n = 350,000); P55212; purified caspase-6, Z-VEID-R110 cleavage fluorescence;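 active = mean inhibition across replicates at least about 35%, with every replicate also reaching that limit, limit read from the data; inconclusive = only one of the two criteria met; inactive = neither criterion met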
Target sequence (P55212 24-179 limits assumed): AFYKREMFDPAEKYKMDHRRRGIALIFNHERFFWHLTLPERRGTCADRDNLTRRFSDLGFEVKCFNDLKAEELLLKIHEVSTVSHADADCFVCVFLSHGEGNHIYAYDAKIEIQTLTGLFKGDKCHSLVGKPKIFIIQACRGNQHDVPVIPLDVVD
Target sequence (P55212 194-293 limits assumed): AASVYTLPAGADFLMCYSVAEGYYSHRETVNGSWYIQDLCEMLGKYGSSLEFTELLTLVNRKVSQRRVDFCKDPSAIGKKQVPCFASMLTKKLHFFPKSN
ERAP1 HTS inh = human ERAP1 aminopeptidase inhibitors, primary screen, biochemical, single point, plate reader | Endoplasmic reticulum aminopeptidase 1 (Homo sapiens), Q9NZ08 | recombinant ERAP1, Leu-AMC fluorescence, 60 min | inhibition, % at 10.7 µM | actives 0.15% (n = 340,000);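 active = mean replicate inhibition of at least 30%, or all replicates individually reaching that 30% level; inactive = mean below 30% and not every replicate reaching it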
S100A4 inh HTS = inhibitors of S100A4-myosin IIA peptide binding, primary screen, biochemical, fluorescence polarization, TAMRA-MyoIIA peptide; Protein S100-A4 (Homo sapiens), P26447; inhibition, % at 10.7 µM; actives 0.14% (n = 360,000); AID 652163, 2013;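 active = mean inhibition of at least 70% across replicates, with every replicate also reaching that level; inconclusive = mean inhibition reaches 70% but some replicates fall short; inactive = mean inhibition below 70%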
Target sequence (P26447 whole entry, looked up): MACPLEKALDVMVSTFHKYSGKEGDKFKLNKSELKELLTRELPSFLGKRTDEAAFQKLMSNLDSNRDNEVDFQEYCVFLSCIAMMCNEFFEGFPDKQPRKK
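Test system: S100A4 monomer protein; Medium: HEPES pH 7.2 with CaCl2, KCl, NaCl, DTT, Triton; Probe or stimulus: TAMRA-labelled myosin IIA heavy-chain peptide probe, 5 nM; Doses: one dose per compound; Times: polarization read 5 min after assay mix addition, stable 5–60 min; Benchmarks: neutral control DMSO, positive control TFP.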
Ecoli rRNA inh = reduced GFP signal of wild-type E. coli, primary screen, bacterial rRNA inhibitor project, GFP/RFP fluorescence, OD600, single point. E. coli WT GFP vs humanized-ribosome RFP mutants, 24 h; hits give low values; DMSO median 0, no signal -100. actives 1.6% (n = 350,000). GFP signal change (wild-type ribosome), % (concentration not given with the values);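 active = significant combined selectivity score with lowered wild-type GFP, culture density cut under 30%, mutant RFP and density less affected; inactive = any of these conditions unmet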
ARNT TACC3 PPI = disruptors of ARNT/TACC3 protein interaction, primary screen, biochemical, AlphaScreen, single concentration; AlphaScreen His-ARNT PAS-B/GST-TACC3 binding, luminescence; TACC3 fragment carries E629A point mutation; inhibition, % at 9.99 µM; actives 0.66% (n = 390,000); Transforming acidic coiled-coil-containing protein 3 (Homo sapiens), Q9Y6A5; AID 623870, 2012;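 active = mean inhibition of replicates at least 50% and at least half of replicates each reaching 50%; inconclusive = half or more replicates reach 50% but mean below 50%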
PGC1a acetyl inh = inhibitors of PGC1a acetylation signal, primary screen, cell-based, U2OS, AlphaScreen, inhibitor mode. actives 0.17% (n = 350,000). AID 651687, 2012. inhibition, % at 15.6 µM. AlphaScreen anti-acetyl-lysine; with virally co-expressed GCN5 acetyltransferase;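 active = every replicate shows inhibition of at least 40%; inconclusive = mean inhibition at least 40% but some replicate below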
ARNT Alpha ctr-1 = AlphaScreen signal interference compounds, dose response, artefact control for ARNT-TACC3 interaction inhibitor project, biochemical, luminescence, cherry-pick. shares compounds with ARNT TACC3 PPI. His-ARNT PASB-GST AlphaScreen artifact counter-screen. AC50, µM (highest dose often 68 µM). actives 50% (n = 1,200);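 active = every separate test run was called active for a drop in luminescence, with AC50 within twice the top valid dose, actives reach about 71 µM in these data; inconclusive = the separate test runs disagree in their calls; inactive = all runs inactive, including signal change in the wrong direction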
ARNT Alpha ctr-2 = AlphaScreen signal interference by compounds, dose response, artefact control for ARNT/TACC3 disruptor project, biochemical, dual-tagged ARNT, dry powder | shares compounds with ARNT TACC3 PPI | Dual-tagged His-ARNT PASB-GST AlphaScreen artifact counter-screen | AC50, µM | actives 70% (n = 45) | AID 720564, 2013;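 active = luminescence drop, with half-maximal potency fitted within twice the sample's top valid dose, cut at about 70 µM in these data; inactive = the rest, including signal moving the wrong way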
CASP1 counter = human caspase-1 inhibitors, dose response, selectivity assay for caspase-6 inhibitor project, biochemical, Z-YVAD-R110 fluorescence, cherry-pick, set 2; shares compounds with Casp6 inh; purified caspase-1, Z-YVAD-R110 cleavage fluorescence; activity change, negative = inhibition, % at 35 µM; 100 tested, under 10 active;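 active = compounds lowering fluorescence whose fitted half-maximal concentration is no more than twice their top tested dose; inconclusive = flat fit with 30 to 70% inhibition, or poor fit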
Target sequence (P29466 whole entry, looked up): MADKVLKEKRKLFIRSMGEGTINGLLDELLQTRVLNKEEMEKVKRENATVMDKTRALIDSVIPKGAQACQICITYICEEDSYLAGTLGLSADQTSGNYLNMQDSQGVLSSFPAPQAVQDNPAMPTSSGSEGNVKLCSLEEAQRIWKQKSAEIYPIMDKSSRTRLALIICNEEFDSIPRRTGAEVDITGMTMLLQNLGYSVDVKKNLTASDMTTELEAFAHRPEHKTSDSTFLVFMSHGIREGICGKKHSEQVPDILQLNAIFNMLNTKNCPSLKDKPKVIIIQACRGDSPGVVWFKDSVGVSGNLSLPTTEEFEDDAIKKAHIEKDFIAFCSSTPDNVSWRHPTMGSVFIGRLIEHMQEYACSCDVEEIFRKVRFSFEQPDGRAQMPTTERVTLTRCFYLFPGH
AID977621 = growth inhibition of wild-type GFP E. coli, dose response, H69 mutant RFP, cherry-pick; 1,900 tested, under 10 active; activity change, negative = inhibition at 50 µM; shares compounds with Ecoli rRNA inh; AID 977621, 2014; E. coli wild-type GFP strain growth, fluorescence, 24 h;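 active = Wild-type ribosome reporter drop at least double the humanized mutant ribosome reporter drop, growth loss under a set limit; inconclusive = no clear call, values can overlap the other calls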;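 note: wild-type GFP and H69 mutant RFP strains grown together 50/50 in each well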
AID977628 = E. coli growth inhibition, wild-type GFP versus h24 humanized RFP strain, dose response, h24 mutant RFP vs wild-type GFP, cherry-pick; shares compounds with Ecoli rRNA inh; E. coli WT GFP strain growth, fluorescence, 24 h; activity change, negative = inhibition at 50 µM; 1,900 tested, under 10 active;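 active = compound lowering the normal-ribosome reporter at least twice as much as the humanized-ribosome reporter, growth loss under a set limit; inconclusive = no clear call, values can overlap the other calls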;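 note: wild-type GFP and h24 humanized RFP strains co-cultured 1 to 1 per well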
A number is an active result; i = inactive; ? = inconclusive; nt = no result shown.

SMILES | Casp6 inh | ERAP1 HTS inh | S100A4 inh HTS | Ecoli rRNA inh | ARNT TACC3 PPI | PGC1a acetyl inh | others
CCn1nc(-c2cccnc2)nc2c(=O)n(C)c(=O)nc1-2 | nt | nt | nt | nt | nt | nt | ARNT Alpha ctr-2=i
O=C1NC(=O)C(Sc2ccccc2[N+](=O)[O-])C(=O)N1 | 37.7 | i | i | i | i | i
C[C@H](CO)N1C[C@H](C)[C@H](CN(C)C(=O)Oc2ccccc2)OCc2ccccc2-c2c(n(C)c3ccccc23)C1=O | i | i | i | i | nt | i
CCC(C)/C=C(C)/C=C/C1=CC2=C(Cl)C(=O)C(C)(OC(C)=O)C(=O)C2=CO1 (configuration not stated) | nt | nt | nt | nt | 48.9 | i
COc1cc2c(cc1OC)-c1c(OC)c(OC)cc3c1[C@H](C2)N(C)CC3 | 58.4 | i | i | i | 68.8 | i | CASP1 counter=i
CSc1ccc(CN2CCN(Cc3ccccc3Cl)CC2)cc1 | i | i | i | -22.5 | i | nt | AID977628=?
Cc1ccccc1-n1c(C)cc(/C=C2/C(=O)NC(=O)N(Cc3ccco3)C2=O)c1C | i | i | i | i | nt | nt
CC(C)Cc1nc(N2CCNCC2)c(C#N)c2c1CCC2 | i | i | i | -20.7 | nt | i | AID977621=i
CN(C)CC#Cc1ccc([C@@H]2[C@H]3CN(C(=O)Cc4ccccn4)CCCCN3[C@H]2CO)cc1 | i | i | i | i | i | i
Oc1ccc(CN2CCC3CCCCC3C2)c2cccnc12 (configuration not stated) | nt | nt | nt | nt | nt | nt | ARNT Alpha ctr-1=3.29µM
CCOc1ccc(N2C(=O)/C(=C/c3ccc(C)o3)C(=O)NC2=S)cc1 | i | i | i | i | i | nt
COc1cccc(-c2ccc([C@H]3[C@@H](CO)N4CCCCN(C(=O)Cc5ccncc5)C[C@H]34)cc2)c1 | i | i | i | i | nt | i
O=C(O)[C@@H]1[C@@H](CO)[C@@H]2Cn3c(cccc3=O)[C@H]1N2C(=O)c1ccccc1 | i | i | i | i | i | nt
CC1=C2C[C@H]3[C@@H](CC=C4C[C@@H](O)CC[C@@]43C)[C@@H]2CC[C@]12O[C@@H]1C[C@H](C)CN[C@@H]1C2C (some centres not stated) | i | i | i | nt | nt | i
Cn1cccc1/C=C1\C(=O)NC(=O)N(Cc2ccco2)C1=O | nt | nt | nt | nt | i | i
O=C(c1sc2ccccc2c1Cl)N1CCC2(CC1)OCCO2 | i | i | i | -19.6 | i | i | AID977621=i;AID977628=i
Clc1cccc(CNCCc2c[nH]c3ccccc23)c1 | i | i | i | i | 51.6 | i | ARNT Alpha ctr-1=i
Cc1ccc(-n2c(C)cc(/C=C3/C(=O)NC(=O)N(Cc4ccco4)C3=O)c2C)cc1 | nt | nt | nt | nt | i | nt
COC(=O)[C@H]1[C@H](CO)[C@H]2Cn3c(ccc(C4=CCCCC4)c3=O)[C@@H]1N2CC1CCCCC1 | i | i | i | i | nt | i
CCCN1[C@@H]2c3cccc(=O)n3C[C@H]1[C@H](CO)[C@H]2C(=O)N(C)C | i | i | i | i | i | nt
CC1CN(c2ccc([N+](=O)[O-])c3cccnc23)CC(C)N1 (configuration not stated) | nt | nt | nt | nt | 59.4 | i | ARNT Alpha ctr-1=i
O=C1NC(=O)N(c2ccc(Cl)cc2)C(=O)/C1=C\c1ccc(Sc2nc3ccccc3[nH]2)o1 | 69.2 | i | i | i | nt | nt
Cc1ccc(OC(=O)N(C)C[C@@H]2OCc3ccccc3-c3c(n(C)c4ccccc34)C(=O)N([C@@H](C)CO)C[C@H]2C)cc1 | i | i | i | i | nt | nt
CCOC(=O)C1(CCOc2ccccc2)CCN(C2Cc3ccccc3C2)CC1 | i | i | i | i | i | nt
CC(C)C(=O)NC(Oc1ccccc1Cl)C(Cl)(Cl)Cl (configuration not stated) | i | i | i | -13.9 | i | i
SMILES | Casp6 inh | ERAP1 HTS inh | S100A4 inh HTS | Ecoli rRNA inh | ARNT TACC3 PPI | PGC1a acetyl inh | others
Cc1ccc(N2C(=O)NC(=O)/C(=C\c3cc(C)n(-c4ccc(C(=O)O)cc4)c3C)C2=O)cc1 | i | i | i | i | i | i
N#CC1(c2ccccc2)CCN(Cc2ccc(O)c3ncccc23)CC1 | nt | nt | nt | nt | nt | nt | ARNT Alpha ctr-1=5.91µM
O=C1CNC[C@H]2[C@@H](c3ccc(Br)cc3)[C@@H](CO)N12 | i | i | i | i | nt | i
COc1ccc(-c2ccc([C@@H]3[C@H](CO)N4CCCCN(C(=O)Cc5ccccc5)C[C@@H]34)cc2)cc1 | i | i | i | i | i | i
Cc1cccc(S(=O)(=O)N2[C@@H]3c4ccc(-c5ccccc5)c(=O)n4C[C@H]2[C@H](CO)[C@H]3C(=O)O)c1 | i | i | i | i | i | nt
Cc1cc([N+](=O)[O-])c(Cl)cc1NC(=O)C(C)C | nt | nt | nt | nt | i | nt
O=C(Nc1ccc(Cl)cc1)O/N=C(\c1ccccc1)c1ccccn1 | nt | nt | nt | nt | 50.2 | i | ARNT Alpha ctr-1=i
Cc1c(C(=O)Nc2ccccc2)c2cc(O)ccc2n1Cc1ccccc1 | i | i | i | -19.8 | i | i | AID977621=i;AID977628=?
O=C(N/N=C/c1c(O)n(CCC2=CCCCC2)c(=O)[nH]c1=O)c1ccccc1 | i | i | i | i | 50.6 | i | ARNT Alpha ctr-1=i
CCN(CCCl)c1cc(CN(C)C)cc(NC(=O)c2ccc(C(=O)Nc3cc(CN(C)C)cc(N(CC)CCCl)c3)cc2)c1 | i | 48.9 | i | i | 53.8 | i | ARNT Alpha ctr-1=4.28µM
Cc1ccccc1-c1ccc([C@@H]2[C@H]3CN(C(=O)Cc4ccccn4)CCCCN3[C@H]2CO)cc1 | i | i | i | i | i | nt
CC=Cc1ccc2n(c1=O)C[C@H]1[C@H](CO)[C@@H](C(=O)O)[C@@H]2N1S(=O)(=O)c1ccccc1F (mixture of isomers) | i | i | i | i | i | nt
CC(C)CCn1c(N)c(C(=O)NCc2cccs2)c2nc3ccccc3nc21 | i | i | i | -21.9 | i | i | AID977621=i;AID977628=?
CCOC(=O)C12C(=O)OCC1C2c1ccccc1 (configuration not stated) | i | i | i | -4.1 | nt | nt | AID977621=i;AID977628=i
O=C(Cc1ccncc1)N1CCCCN2[C@H](C1)[C@H](c1ccc(C#CC3(O)CCCC3)cc1)[C@@H]2CO | i | i | i | i | i | i
Oc1c(Br)cc(Br)cc1Br | i | i | i | -21.4 | nt | i | AID977621=i;AID977628=i

Assay outcomes from PubChem BioAssay.
